Each structure is given as a SMILES string. Values after ≈ are worked out from the molar mass of the structure shown. Bounds are passed on as bounds.

Assay [1] has as its target T1, Penicillin-binding protein 1A (Streptococcus pneumoniae serotype 4 (strain ATCC BAA-334 / TIGR4), UniProt Q04707).
T1 sequence (Q04707 whole entry): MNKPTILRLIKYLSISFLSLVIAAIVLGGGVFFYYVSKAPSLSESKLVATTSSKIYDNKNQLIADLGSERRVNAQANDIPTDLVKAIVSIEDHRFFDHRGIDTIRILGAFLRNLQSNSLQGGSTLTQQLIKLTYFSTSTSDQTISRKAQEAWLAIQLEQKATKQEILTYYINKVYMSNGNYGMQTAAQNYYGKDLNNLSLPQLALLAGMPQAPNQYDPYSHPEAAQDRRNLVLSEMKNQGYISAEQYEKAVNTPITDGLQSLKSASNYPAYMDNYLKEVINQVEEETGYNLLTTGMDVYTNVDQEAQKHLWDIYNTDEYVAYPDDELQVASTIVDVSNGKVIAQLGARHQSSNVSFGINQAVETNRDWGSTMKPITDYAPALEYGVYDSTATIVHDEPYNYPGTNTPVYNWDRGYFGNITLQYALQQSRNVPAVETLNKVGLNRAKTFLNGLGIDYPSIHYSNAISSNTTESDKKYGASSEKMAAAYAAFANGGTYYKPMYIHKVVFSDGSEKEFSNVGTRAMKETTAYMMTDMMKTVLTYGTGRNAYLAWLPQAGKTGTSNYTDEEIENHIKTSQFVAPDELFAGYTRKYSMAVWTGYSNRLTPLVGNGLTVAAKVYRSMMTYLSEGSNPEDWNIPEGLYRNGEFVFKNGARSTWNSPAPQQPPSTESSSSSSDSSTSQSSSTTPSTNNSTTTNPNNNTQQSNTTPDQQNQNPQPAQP
The assay is described as follows: Binding affinity to against penicillin-susceptible Streptococcus pneumoniae 1076 PBP1A by competitive binding assay. In outline: (§1)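 Whole pneumococcal cells grown to OD600 0.3 in Todd-Hewitt broth with 0.5% yeast extract, resuspended in 50 mM NaPO4 pH 7.0. Cells (10^8–5 × 10^8 CFU/ml) incubated with β-lactam 10 min at 37°C, then Bocillin FL 10 μg/ml, 15 min at 37°C. SDS-PAGE, 520 nm fluorescence; IC50 = 50% inhibition of Bocillin FL binding; 2 experiments.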

Assay [2] addresses T1, Penicillin-binding protein 1A. The assay is described as follows: Binding affinity to penicillin-resistant Streptococcus pneumoniae 3413 PBP1A by competitive binding assay. In outline:
(§2)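 Whole pneumococcal cells were grown to OD600 0.3 in Todd-Hewitt broth plus 0.5% yeast extract, then resuspended in 50 mM NaPO4, pH 7.0. Cells at 10^8 to 5 × 10^8 CFU/ml were exposed to β-lactam for 10 min at 37°C, alongside a reference without drug. They were then labeled with 10 μg/ml Bocillin FL for 15 min at 37°C. Proteins were resolved by SDS-PAGE and fluorescence read at 520 nm. IC50 was taken as 50% inhibition of Bocillin FL binding, from 2 experiments.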

Assay [3] has the same target. The assay is described as follows: Binding affinity to penicillin-resistant Streptococcus pneumoniae 2527 PBP1A by competitive binding assay. In outline: as §2
Assay [4] has as its target T2, Penicillin-binding protein 2x (Streptococcus pneumoniae serotype 4 (strain ATCC BAA-334 / TIGR4), UniProt P14677). The assay is described as follows: Binding affinity to penicillin-resistant Streptococcus pneumoniae 24 PBP2X by competitive binding assay. An outline of the steps:
as §2

Assay [5] addresses T2, Penicillin-binding protein 2x. As to the kind of experiment: Binding affinity to penicillin-resistant Streptococcus pneumoniae 3413 PBP2X by competitive binding assay. In outline:
as §2

The target is the same in assay [6]. As to the kind of experiment: Binding affinity to penicillin-resistant Streptococcus pneumoniae 2527 PBP2X by competitive binding assay. In outline:
as §2

Assay [7] in a line: Binding affinity to penicillin-resistant Streptococcus pneumoniae 24 PBP2A by competitive binding assay. In outline:
as §1

Assay [8] deals with T3, Penicillin-binding protein 2B (Streptococcus pneumoniae serotype 4 (strain ATCC BAA-334 / TIGR4), UniProt P0A3M5).
T3 sequence (P0A3M5 whole entry): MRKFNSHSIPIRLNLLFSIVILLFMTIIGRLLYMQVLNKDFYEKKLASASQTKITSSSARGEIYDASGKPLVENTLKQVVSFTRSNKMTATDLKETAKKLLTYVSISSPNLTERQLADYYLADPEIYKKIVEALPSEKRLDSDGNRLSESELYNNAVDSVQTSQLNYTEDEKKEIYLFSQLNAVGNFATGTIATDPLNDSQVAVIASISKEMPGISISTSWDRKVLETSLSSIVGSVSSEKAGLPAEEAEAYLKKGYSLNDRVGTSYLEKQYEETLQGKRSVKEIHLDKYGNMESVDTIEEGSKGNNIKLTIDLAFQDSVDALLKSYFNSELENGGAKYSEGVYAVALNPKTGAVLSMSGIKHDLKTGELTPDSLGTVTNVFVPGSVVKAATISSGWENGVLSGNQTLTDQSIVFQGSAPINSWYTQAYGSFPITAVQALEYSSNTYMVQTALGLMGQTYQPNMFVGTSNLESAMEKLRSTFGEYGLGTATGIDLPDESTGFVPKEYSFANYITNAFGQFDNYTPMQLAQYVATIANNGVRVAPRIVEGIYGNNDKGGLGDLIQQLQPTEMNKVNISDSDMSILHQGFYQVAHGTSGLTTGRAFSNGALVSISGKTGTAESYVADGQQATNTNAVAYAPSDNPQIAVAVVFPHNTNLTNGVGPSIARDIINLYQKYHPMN
As to the kind of experiment: Binding affinity to against penicillin-susceptible Streptococcus pneumoniae 1076 PBP2B by competitive binding assay. An outline of the steps: as §1

The target of assay [9] is T3, Penicillin-binding protein 2B. As to the kind of experiment: Binding affinity to penicillin-resistant Streptococcus pneumoniae 3413 PBP2B by competitive binding assay. An outline of the steps: as §2
Assay [10] in a line: Binding affinity to penicillin-resistant Streptococcus pneumoniae 24 PBP3 by competitive binding assay. In outline: as §2
A short description of assay [11]: Binding affinity to penicillin-resistant Streptococcus pneumoniae 2527 PBP3 by competitive binding assay. In outline: as §2

T2 sequence (P14677 whole entry, looked up): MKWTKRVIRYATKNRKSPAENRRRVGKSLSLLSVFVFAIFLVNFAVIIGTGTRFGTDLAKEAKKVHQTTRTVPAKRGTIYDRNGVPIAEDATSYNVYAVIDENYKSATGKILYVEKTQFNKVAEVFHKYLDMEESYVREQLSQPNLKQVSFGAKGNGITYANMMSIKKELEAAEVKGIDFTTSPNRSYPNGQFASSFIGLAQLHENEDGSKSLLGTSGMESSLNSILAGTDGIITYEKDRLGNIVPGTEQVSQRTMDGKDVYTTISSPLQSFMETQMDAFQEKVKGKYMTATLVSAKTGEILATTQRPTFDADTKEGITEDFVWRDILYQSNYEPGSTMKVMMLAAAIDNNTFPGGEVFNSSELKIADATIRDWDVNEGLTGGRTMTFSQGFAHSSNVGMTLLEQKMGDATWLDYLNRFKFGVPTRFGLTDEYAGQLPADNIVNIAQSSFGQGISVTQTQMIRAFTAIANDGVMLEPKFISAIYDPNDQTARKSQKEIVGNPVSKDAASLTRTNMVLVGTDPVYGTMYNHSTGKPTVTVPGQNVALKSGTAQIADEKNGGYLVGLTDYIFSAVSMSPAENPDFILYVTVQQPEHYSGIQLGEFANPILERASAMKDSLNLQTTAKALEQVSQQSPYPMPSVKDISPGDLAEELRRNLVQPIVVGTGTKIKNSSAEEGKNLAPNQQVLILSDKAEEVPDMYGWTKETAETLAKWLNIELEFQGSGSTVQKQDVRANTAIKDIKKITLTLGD

As a reminder, the IC50 is the concentration that inhibits the measured activity by half. Turning to `CO/N=C(\C(=O)N[C@@H]1C(=O)N2C(C(=O)O)=C(COC(C)=O)CS[C@H]12)c1csc(N)n1` [CEFOTAXIME], the IC50 was 220 nM in assay [1]; 549 nM in assay [2]; 549 nM in assay [3]; 2200 nM in assay [4]; 8780 nM in assay [5]; 220 nM in assay [6]. Moreover, the IC50 in assay [7] was 0.5 µg/mL (≈ 1.1 µM); in assay [8], greater than 70300 nM; in assay [9], 35100 nM; in assay [10] it was 0.1 µg/mL (≈ 0.22 µM); in assay [11], 0.1 µg/mL (≈ 0.22 µM).
With `CO/N=C(\C(=O)N[C@@H]1C(=O)N2C(C(=O)O)=C(CSc3nc(=O)c(O)nn3C)CS[C@H]12)c1csc(N)n1` [CEFTRIAXONE], the IC50 in assay [1] was 180 nM; in assay [2], 451 nM; in [3], 451 nM; in [4] it was 1800 nM; in [5], 7210 nM; in assay [6] it was 180 nM. Moreover, the IC50 in [7] is 1 µg/mL (≈ 1.8 µM); in assay [8] it was greater than 57700 nM; in [9], 28900 nM; in [10], 0.25 µg/mL (≈ 0.451 µM); in assay [11], 0.25 µg/mL (≈ 0.451 µM).
